Active and inactive are the calls of the source. The calls are words filed in the database; no cut-off is given here.
Legend:
Estrogen receptor [1] = biological target: T1, Estrogen receptor (Homo sapiens, UniProt P03372); experiment: Displacement of [3H]estradiol from full-length human ERalpha receptor by scintillation counting
T1 sequence (P03372 whole entry): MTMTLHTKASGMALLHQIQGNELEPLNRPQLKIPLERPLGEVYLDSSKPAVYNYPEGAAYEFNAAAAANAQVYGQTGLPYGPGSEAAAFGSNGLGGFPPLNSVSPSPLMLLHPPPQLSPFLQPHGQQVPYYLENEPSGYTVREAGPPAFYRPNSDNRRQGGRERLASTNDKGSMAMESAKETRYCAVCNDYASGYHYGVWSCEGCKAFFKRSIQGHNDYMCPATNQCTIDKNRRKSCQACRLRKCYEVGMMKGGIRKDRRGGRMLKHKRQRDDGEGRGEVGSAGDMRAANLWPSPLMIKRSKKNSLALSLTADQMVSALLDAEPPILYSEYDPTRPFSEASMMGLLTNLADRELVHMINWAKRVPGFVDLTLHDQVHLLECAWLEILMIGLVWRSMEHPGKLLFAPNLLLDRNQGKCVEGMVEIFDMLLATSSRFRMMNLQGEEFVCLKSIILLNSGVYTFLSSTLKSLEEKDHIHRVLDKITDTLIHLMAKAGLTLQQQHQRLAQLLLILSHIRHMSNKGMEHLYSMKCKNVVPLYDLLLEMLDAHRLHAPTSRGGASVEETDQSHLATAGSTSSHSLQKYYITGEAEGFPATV

MCF7 [2] = experiment: Antiproliferative activity against ER-positive human MCF7 cells at 3 uM after 6 days by WST-1 assay; type: functional
Procedure, shortened: (§1)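 MCF-7 cells (ATCC), 6-day compound exposure; viability by WST-1 absorbance at 450 nm, expressed relative to vehicle-treated controls. Run in triplicate; 3 μM single-concentration screen values are averages of two to three independent experiments. Dose-response curves give IC50.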

MDA-MB-231 = experiment: Antiproliferative activity against ERalpha-negative human MDA-MB-231 cells at 3 uM after 6 days by WST-1 assay; type: functional, cell-based
Procedure, shortened: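 ERα-negative MDA-MB-231 breast cancer cells screened for proliferation with compound at 3 μM; WST-1 read-out at 450 nm after 6 days, relative to vehicle.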

[3] = biological target: T2, Estrogen receptor (Homo sapiens) (UniProt P03372); experiment: Displacement of [3H]estradiol from full-length human ERalpha receptor by scintillation counting relative to estradiol
T2 sequence (whole entry): T1 sequence (P03372 whole entry)

[4] = biological target: T2, Estrogen receptor (Homo sapiens); experiment: Downregulation of ER-alpha levels in ER-positive human MCF-7 cells at 3 uM after 24 hrs by in-cell Western assay
Estrogen receptor [5] = biological target: T1, Estrogen receptor; experiment: Downregulation of human ERalpha in human MCF-7 cells after 24 hrs by in-cell Western immunoassay method; type: cell-based
Procedure, shortened: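 MCF-7 cells at 3000 cells/well treated 24 h (3 μM screen or dose-response); formaldehyde-fixed, Triton-permeabilized, stained with rabbit HC-20 anti-ERα overnight at 4 °C, IR secondary plus Cell Tag 700 normalization; in-cell Western imaging, ERα relative to vehicle, average of at least three independent experiments.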

[6] = biological target: T2, Estrogen receptor (Homo sapiens); experiment: Downregulation of human ERalpha in human MCF-7 cells at 3 x 10^-10 M after 24 hrs by Western blot method; type: cell-based
Procedure, shortened: (§2)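 MCF-7 cells treated 24 h at 3 × 10−10, 3 × 10−8 or 3 × 10−6 M; whole-cell extracts with protease/phosphatase inhibitors, 10% SDS-PAGE, nitrocellulose, probed with anti-ERα F10 and β-actin; ERα given as percent of vehicle.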

[7] = biological target: T2, Estrogen receptor (Homo sapiens); experiment: Downregulation of human ERalpha in human MCF-7 cells at 3 x 10^-8 M after 24 hrs by Western blot method; type: cell-based; procedure, shortened: as §2
[8] = biological target: T2, Estrogen receptor (Homo sapiens); experiment: Downregulation of human ERalpha in human MCF-7 cells at 3 x 10^-6 M after 24 hrs by Western blot method; type: cell-based; procedure, shortened: as §2
Estrogen receptor [9] = biological target: T1, Estrogen receptor; experiment: Downregulation of ERalpha in human MCF-7 cells assessed as reduction of estradiol-induced GREB1 mRNA levels after 24 hrs by RT-PCR method; type: cell-based
Procedure, shortened: (§3)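 MCF-7 cells in full medium (5% FBS) with 3 × 10−10 M E2, treated 24 h across a concentration range; TRIzol RNA, reverse transcription, SYBR green qPCR for GREB1, PgR or pS2 normalized to 36B4, fold change versus vehicle; mean ± SD of at least two independent experiments in triplicate.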

Estrogen receptor [10] = biological target: T1, Estrogen receptor; experiment: Downregulation of ERalpha in human MCF-7 cells assessed as reduction of estradiol-induced PgR mRNA levels after 24 hrs by RT-PCR method; type: cell-based; procedure, shortened: as §3
Estrogen receptor [11] = biological target: T1, Estrogen receptor; experiment: Downregulation of ERalpha in human MCF-7 cells assessed as reduction of estradiol-induced pS2 mRNA levels after 24 hrs by RT-PCR method; type: cell-based; procedure, shortened: as §3
MCF7 [12] = experiment: Antiproliferative activity against ER-positive human MCF7 cells after 6 days by WST-1 assay; type: functional, cell-based; settings: MCF7, 144 h; procedure, shortened: as §1

Ki (Estrogen receptor [1]) [nM]	RBA [3] [%]	Activity [4]	SMILES	Activity (MCF7 [2])	Activity (MDA-MB-231)	also measured
0.4	51	Active	O=C(O)/C=C/c1ccc(C(=C2C3CC4CC(C3)CC2C4)c2ccc(O)cc2)cc1	Active	inactive	IC50 (Estrogen receptor [5]): 17 nM; Activity [6]: Active; Activity [7]: Active; Activity [8]: Active; IC50 (Estrogen receptor [9]): 500 nM; IC50 (Estrogen receptor [10]): 500 nM; IC50 (Estrogen receptor [11]): 500 nM; IC50 (MCF7 [12]): 31 nM
1.1	18		CCCNC(=O)/C=C/c1ccc(C(=C2C3CC4CC(C3)CC2C4)c2ccc(O)cc2)cc1	Active	inactive	
0.27	71	inactive	NC(=O)/C=C/c1ccc(C(=C2C3CC4CC(C3)CC2C4)c2ccc(O)cc2)cc1		inactive	
3.3	13	inactive	CCOC(=O)/C=C/c1ccc(C(=C2C3CC4CC(C3)CC2C4)c2ccc(O)cc2)cc1		inactive	
	46	inactive	COC(=O)/C=C/c1ccc(C(=C2C3CC4CC(C3)CC2C4)c2ccc(O)cc2)cc1		inactive	
0.18	109	Active	O=C(/C=C/c1ccc(C(=C2C3CC4CC(C3)CC2C4)c2ccc(O)cc2)cc1)NCCO	24%	inactive	IC50 (Estrogen receptor [5]): 5.6 nM; IC50 (MCF7 [12]): 2.4 nM
1.4	14	Active	N#C/C=C/c1ccc(C(=C2C3CC4CC(C3)CC2C4)c2ccc(O)cc2)cc1	inactive	inactive	
	54	inactive	O=C(/C=C/c1ccc(C(=C2C3CC4CC(C3)CC2C4)c2ccc(O)cc2)cc1)OCCO		inactive	
0.57	35	Active	NCCNC(=O)/C=C/c1ccc(C(=C2C3CC4CC(C3)CC2C4)c2ccc(O)cc2)cc1	Active	inactive	

The next lines start with the compound.

SMILES	Ki (Estrogen receptor [1]) [nM]	RBA [3] [%]	Activity [4]	Activity (MCF7 [2])	Activity (MDA-MB-231)	also measured
O=C(/C=C/c1ccc(C(=C2C3CC4CC(C3)CC2C4)c2ccc(O)cc2)cc1)NCCCCO	0.36	56		Active	inactive	
CCCCN(C)C(=O)/C=C/c1ccc(C(=C2C3CC4CC(C3)CC2C4)c2ccc(O)cc2)cc1		28	inactive	inactive	inactive	
CCCCCC(=O)/C=C/c1ccc(C(=C2C3CC4CC(C3)CC2C4)c2ccc(O)cc2)cc1	1.7	12			inactive	
CCC(=C(c1ccc(O)cc1)c1ccc(/C=C/C(=O)O)cc1)c1ccccc1					inactive	
O=C(/C=C/c1ccc(C(=C2C3CC4CC(C3)CC2C4)c2ccc(O)cc2)cc1)OCCCCO	0.45	44	Active		inactive	
CN(CCO)C(=O)/C=C/c1ccc(C(=C2C3CC4CC(C3)CC2C4)c2ccc(O)cc2)cc1					inactive	
O=C(/C=C/c1ccc(C(=C2C3CC4CC(C3)CC2C4)c2ccc(O)cc2)cc1)NCCCCCO	0.65	31		Active	inactive	
O=C(/C=C/c1ccc(C(=C2C3CC4CC(C3)CC2C4)c2ccc(O)cc2)cc1)OCCCO		28	inactive		inactive	
CC(C)CCCCCOC(=O)/C=C/c1ccc(C(=C2C3CC4CC(C3)CC2C4)c2ccc(O)cc2)cc1	7.1	2.8	Active		inactive	
CN(C)CCNC(=O)/C=C/c1ccc(C(=C2C3CC4CC(C3)CC2C4)c2ccc(O)cc2)cc1	0.35	57			inactive	
NCCCNC(=O)/C=C/c1ccc(C(=C2C3CC4CC(C3)CC2C4)c2ccc(O)cc2)cc1		54	Active	Active	inactive	
NCCCCNC(=O)/C=C/c1ccc(C(=C2C3CC4CC(C3)CC2C4)c2ccc(O)cc2)cc1			Active		inactive	
O=C(/C=C/c1ccc(C(=C2C3CC4CC(C3)CC2C4)c2ccc(O)cc2)cc1)NCCCO		47		30%	inactive	IC50 (Estrogen receptor [5]): 0.53 nM; Activity [6]: Active; Activity [7]: Active; Activity [8]: Active; IC50 (Estrogen receptor [9]): 50 nM; IC50 (Estrogen receptor [10]): 50 nM; IC50 (Estrogen receptor [11]): 50 nM; IC50 (MCF7 [12]): 1.9 nM
CCCNS(=O)(=O)/C=C/c1ccc(C(=C2C3CC4CC(C3)CC2C4)c2ccc(O)cc2)cc1	0.38	52	Active	Active	inactive	
O=C(/C=C/c1ccc(C(=C2C3CC4CC(C3)CC2C4)c2ccc(O)cc2)cc1)NCC(F)(F)F	1.33	15	inactive		inactive	
CCCCCNC(=O)/C=C/c1ccc(C(=C2C3CC4CC(C3)CC2C4)c2ccc(O)cc2)cc1	0.74	27		Active	inactive	
CCCCNC(=O)/C=C/c1ccc(C(=C2C3CC4CC(C3)CC2C4)c2ccc(O)cc2)cc1		28	Active	Active	inactive	
O=C(/C=C/c1ccc(C(=C2C3CC4CC(C3)CC2C4)c2ccc(O)cc2)cc1)N(CCO)CCO	0.13	115			inactive	
CCCCOC(=O)/C=C/c1ccc(C(=C2C3CC4CC(C3)CC2C4)c2ccc(O)cc2)cc1	1.8	11	Active	40%	inactive	

Source: ChEMBL document CHEMBL4011648, “Adamantyl Antiestrogens with Novel Side Chains Reveal a Spectrum of Activities in Suppressing Estrogen Receptor Mediated Activities in Breast Cancer Cells” (J Med Chem, 2017)
